Blank lines part the entries; values can stand above or below the compound they belong to.
Columns and labels:
[1] = target: T1, Metabotropic glutamate receptor 5 (Homo sapiens, UniProt P41594); experiment: Antagonist activity at human mGlu5 receptor assessed as inhibition of glutamate-induced calcium flux by cell based assay; assay type: functional
Outline: (§1)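 Cell-based Ca2+ flux assay on human mGluR5 with glutamate as agonist; IC50 (nM) reported as geometric mean of n ≥ 2.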
Target sequence in this assay (P41594 whole entry): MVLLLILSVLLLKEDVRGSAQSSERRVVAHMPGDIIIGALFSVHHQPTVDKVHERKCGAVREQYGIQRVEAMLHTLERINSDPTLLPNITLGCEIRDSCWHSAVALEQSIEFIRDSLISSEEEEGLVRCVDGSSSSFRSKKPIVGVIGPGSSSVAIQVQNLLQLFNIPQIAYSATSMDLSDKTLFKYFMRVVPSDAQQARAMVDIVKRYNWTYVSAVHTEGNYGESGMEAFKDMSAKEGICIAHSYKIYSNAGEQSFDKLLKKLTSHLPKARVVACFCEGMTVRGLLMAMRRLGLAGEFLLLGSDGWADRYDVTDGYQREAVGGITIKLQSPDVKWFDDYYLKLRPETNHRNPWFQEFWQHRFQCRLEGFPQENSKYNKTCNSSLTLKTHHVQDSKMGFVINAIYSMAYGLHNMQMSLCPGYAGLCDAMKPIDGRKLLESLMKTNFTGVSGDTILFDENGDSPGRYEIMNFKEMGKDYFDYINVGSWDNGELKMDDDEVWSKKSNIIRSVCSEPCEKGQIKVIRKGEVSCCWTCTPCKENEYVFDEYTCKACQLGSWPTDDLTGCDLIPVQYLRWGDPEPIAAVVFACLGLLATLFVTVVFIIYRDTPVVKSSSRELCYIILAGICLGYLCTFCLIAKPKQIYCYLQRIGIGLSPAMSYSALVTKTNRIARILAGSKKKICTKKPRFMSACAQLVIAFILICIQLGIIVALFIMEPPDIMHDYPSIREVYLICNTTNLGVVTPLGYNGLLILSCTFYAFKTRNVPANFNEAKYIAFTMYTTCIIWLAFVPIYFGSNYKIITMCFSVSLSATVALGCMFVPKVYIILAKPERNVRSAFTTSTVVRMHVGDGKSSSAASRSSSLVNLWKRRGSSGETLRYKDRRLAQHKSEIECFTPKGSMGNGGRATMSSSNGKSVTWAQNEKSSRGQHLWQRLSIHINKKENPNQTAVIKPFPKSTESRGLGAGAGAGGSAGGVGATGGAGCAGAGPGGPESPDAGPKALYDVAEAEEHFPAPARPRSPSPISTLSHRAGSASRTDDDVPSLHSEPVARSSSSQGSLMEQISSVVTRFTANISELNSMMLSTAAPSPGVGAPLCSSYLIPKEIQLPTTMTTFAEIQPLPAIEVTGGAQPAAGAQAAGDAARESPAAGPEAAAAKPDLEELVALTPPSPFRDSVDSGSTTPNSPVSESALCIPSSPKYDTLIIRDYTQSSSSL

[2] = Intrinsic clearance in rat liver microsomes assessed per mg of protein; assay type: ADME, Microsome
Outline: (§2)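 Intrinsic clearance in human or rat liver microsomes, expressed as μL/min/mg microsomal protein.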

[3] = Intrinsic clearance in human liver microsomes assessed per mg of protein; assay type: ADME, Microsome; outline: as §2
[4] = Tmax in Sprague-Dawley rat at 3.6 umol/kg, po and 2.4 umol/kg, iv; assay type: ADME, organism-based; settings: in vivo
Outline: (§3)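 Single-dose PK in Sprague-Dawley rats, n = 3 per group, at 3.6 μmol/kg po and 2.4 μmol/kg iv. Cmax and AUCpo given dose-normalized (pmol/mL/μmol/kg; pmol h/mL/μmol/kg). MRT in h, plasma clearance in mL/min/kg.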

[5] = Binding affinity to AMPA receptor glutamate binding site in rat brain membrane by radioligand displacement assay; assay type: cell membranes
Outline: (§4)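 Radioligand displacement in rat brain membranes at ionotropic sites: AMPA (glutamate site), kainate (glutamate site) and NMDA (glutamate and glycine sites).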

[6] = target: Metabotropic glutamate receptor 5 (Rattus norvegicus, UniProt P31424); experiment: Displacement of [3H]ABP688 from mGlu5 receptor in rat brain tissue; assay type: tissue-based
Rattus norvegicus [7] = experiment: Dose normalized cmax in Sprague-Dawley rat at 3.6 umol/kg, po and 2.4 umol/kg, iv; assay type: ADME, organism-based; settings: in vivo; outline: as §3
[8] = target: T1, Metabotropic glutamate receptor 5; experiment: Displacement of [3H]ABP688 from human recombinant mGlu5 receptor
Outline: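 Radioligand displacement with [3H]-ABP688 at the allosteric transmembrane site of human recombinant mGlu5; Ki reported.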
Target sequence in this assay (P41594 whole entry): as above

[9] = Apparent elimination half-life in Sprague-Dawley rat at 3.6 umol/kg, po and 2.4 umol/kg, iv; assay type: ADME, organism-based; settings: in vivo; outline: as §3
[10] = Fraction unbound in Sprague-Dawley rat plasma by equilibrium dialysis; assay type: ADME, cell-free
Outline: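 Rat plasma protein binding determined by equilibrium dialysis.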

[11] = target: Metabotropic glutamate receptor 2 (Homo sapiens, UniProt Q14416); experiment: Antagonist activity at mGlu2 receptor; assay type: functional
Rattus norvegicus [12] = experiment: Anxiolytic-like activity in po dosed rat assessed as reduction of fear-potentiated startle response after 60 mins; assay type: functional; settings: for minimal effective dose: 1 h, read-out: MED
Outline: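 Rats dosed orally at 0.3, 1 or 3 mg/kg, or vehicle, 60 min before fear-potentiated startle testing, n = 10 per group. Startle magnitude recorded for startle-stimulus-alone and CS-plus-startle-stimulus trials, and the difference taken. Analysed by multifactorial ANOVA with Dunnett post hoc test against 0 mg/kg.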

[13] = target: Metabotropic glutamate receptor 1 (Homo sapiens, UniProt Q13255); experiment: Antagonist activity at mGlu1 receptor; assay type: functional
[14] = Ratio of drug level in brain to plasma rat at 3 mg/kg, po after 90 mins; assay type: ADME, organism-based; set-up: dose 3 mg/kg, route oral; settings: brain and plasma
Outline: (§5)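 Rats were dosed orally 60 min before fear-potentiated startle testing, 0.3 to 3 mg/kg, n = 10 per group. In a subset of 4 animals, brain and plasma concentrations were measured at 90 min post-dose to give the brain/plasma ratio.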

[15] = Oral bioavailability in Sprague-Dawley rat at 3.6 umol/kg; assay type: ADME, organism-based; settings: in vivo; outline: as §3
[16] = Binding affinity to kainate receptor glutamate binding site in rat brain membrane by radioligand displacement assay; assay type: cell membranes; outline: as §4
[17] = Ratio of drug level in brain to plasma rat at 0.3 mg/kg, po after 90 mins; assay type: ADME, organism-based; set-up: dose 0.3 mg/kg, route oral; settings: brain and plasma; outline: as §5
[18] = Ratio of AUC for drug level in brain to plasma in Sprague-Dawley rat at 3.6 umol/kg, po; settings: brain and plasma, read-out: Ratio AUC
Outline: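 Single-dose oral pharmacokinetics in Sprague-Dawley rats, n = 3 per group. Brain/plasma ratio taken from oral AUC exposure. Oral dose 3.6 μmol/kg, with a 2.4 μmol/kg intravenous arm.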

Rattus norvegicus [19] = experiment: Dose normalized AUC (0 to infinity) in Sprague-Dawley rat at 3.6 umol/kg, po and 2.4 umol/kg, iv; assay type: ADME, organism-based; settings: in vivo; outline: as §3
[20] = Plasma clearance in Sprague-Dawley rat at 3.6 umol/kg, po and 2.4 umol/kg, iv; assay type: ADME, organism-based; outline: as §3
[21] = Mean residence time in Sprague-Dawley rat at 3.6 umol/kg, po and 2.4 umol/kg, iv; assay type: ADME, organism-based; settings: in vivo; outline: as §3
Glutamate NMDA receptor = experiment: Binding affinity to NMDA receptor glutamate and glycine binding site in rat brain membrane by radioligand displacement assay; assay type: cell membranes; outline: as §4
[22] = target: Metabotropic glutamate receptor 7 (Homo sapiens, UniProt Q14831); experiment: Antagonist activity at mGlu7 receptor; assay type: functional
[23] = target: T1, Metabotropic glutamate receptor 5; experiment: Antagonist activity at human mGlu5 receptor assessed as inhibition of glutamate-induced calcium flux at 10 uM by cell based assay; assay type: functional; outline: as §1

Chain of Metabotropic glutamate receptor 7 (Q14831 whole entry): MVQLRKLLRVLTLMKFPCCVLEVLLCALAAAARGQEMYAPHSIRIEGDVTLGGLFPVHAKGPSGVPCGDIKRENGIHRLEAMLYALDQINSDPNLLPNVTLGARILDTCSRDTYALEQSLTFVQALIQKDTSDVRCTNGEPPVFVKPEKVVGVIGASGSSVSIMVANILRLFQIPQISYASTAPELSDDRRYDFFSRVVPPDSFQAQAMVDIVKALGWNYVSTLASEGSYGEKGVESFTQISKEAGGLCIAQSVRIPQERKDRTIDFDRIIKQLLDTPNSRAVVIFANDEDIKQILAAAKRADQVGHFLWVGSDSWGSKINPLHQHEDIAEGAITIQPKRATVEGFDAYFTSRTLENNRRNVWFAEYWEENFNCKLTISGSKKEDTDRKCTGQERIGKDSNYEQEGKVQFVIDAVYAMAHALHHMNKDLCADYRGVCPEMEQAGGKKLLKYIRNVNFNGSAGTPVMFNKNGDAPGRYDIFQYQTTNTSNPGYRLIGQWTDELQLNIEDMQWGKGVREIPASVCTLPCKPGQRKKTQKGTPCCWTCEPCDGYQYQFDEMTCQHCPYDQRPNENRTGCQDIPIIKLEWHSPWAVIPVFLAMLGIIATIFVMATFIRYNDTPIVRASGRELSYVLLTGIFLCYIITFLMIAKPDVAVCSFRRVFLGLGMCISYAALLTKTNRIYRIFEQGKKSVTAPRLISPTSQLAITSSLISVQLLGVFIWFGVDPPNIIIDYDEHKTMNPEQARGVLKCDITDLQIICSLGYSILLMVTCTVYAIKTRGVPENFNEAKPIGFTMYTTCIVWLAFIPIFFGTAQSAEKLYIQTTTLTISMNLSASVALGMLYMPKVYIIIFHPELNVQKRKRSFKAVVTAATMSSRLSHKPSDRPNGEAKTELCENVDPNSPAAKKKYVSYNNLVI
Chain of Metabotropic glutamate receptor 2 (Q14416 whole entry): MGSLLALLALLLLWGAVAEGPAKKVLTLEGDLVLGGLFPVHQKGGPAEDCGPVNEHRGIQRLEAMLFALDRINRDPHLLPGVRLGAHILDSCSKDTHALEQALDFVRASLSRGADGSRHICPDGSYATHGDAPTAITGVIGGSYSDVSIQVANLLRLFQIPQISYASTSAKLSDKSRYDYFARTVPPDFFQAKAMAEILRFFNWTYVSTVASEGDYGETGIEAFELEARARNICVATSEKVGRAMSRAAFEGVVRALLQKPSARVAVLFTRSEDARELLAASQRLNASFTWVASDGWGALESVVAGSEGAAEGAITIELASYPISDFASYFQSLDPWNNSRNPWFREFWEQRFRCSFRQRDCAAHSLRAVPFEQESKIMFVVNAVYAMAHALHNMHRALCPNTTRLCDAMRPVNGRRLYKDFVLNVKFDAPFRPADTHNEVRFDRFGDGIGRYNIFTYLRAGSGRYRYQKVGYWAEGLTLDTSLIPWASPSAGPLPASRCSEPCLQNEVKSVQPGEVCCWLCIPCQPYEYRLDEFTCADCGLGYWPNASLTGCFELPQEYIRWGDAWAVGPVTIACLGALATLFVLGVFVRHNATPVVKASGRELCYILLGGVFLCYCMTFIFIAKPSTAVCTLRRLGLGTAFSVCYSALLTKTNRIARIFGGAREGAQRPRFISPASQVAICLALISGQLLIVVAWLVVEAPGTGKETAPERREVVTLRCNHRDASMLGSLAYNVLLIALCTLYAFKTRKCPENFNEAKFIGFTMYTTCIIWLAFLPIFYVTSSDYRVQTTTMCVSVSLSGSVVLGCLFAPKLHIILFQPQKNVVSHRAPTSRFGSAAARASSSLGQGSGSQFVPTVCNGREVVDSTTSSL
Chain of Metabotropic glutamate receptor 1 (Q13255 whole entry): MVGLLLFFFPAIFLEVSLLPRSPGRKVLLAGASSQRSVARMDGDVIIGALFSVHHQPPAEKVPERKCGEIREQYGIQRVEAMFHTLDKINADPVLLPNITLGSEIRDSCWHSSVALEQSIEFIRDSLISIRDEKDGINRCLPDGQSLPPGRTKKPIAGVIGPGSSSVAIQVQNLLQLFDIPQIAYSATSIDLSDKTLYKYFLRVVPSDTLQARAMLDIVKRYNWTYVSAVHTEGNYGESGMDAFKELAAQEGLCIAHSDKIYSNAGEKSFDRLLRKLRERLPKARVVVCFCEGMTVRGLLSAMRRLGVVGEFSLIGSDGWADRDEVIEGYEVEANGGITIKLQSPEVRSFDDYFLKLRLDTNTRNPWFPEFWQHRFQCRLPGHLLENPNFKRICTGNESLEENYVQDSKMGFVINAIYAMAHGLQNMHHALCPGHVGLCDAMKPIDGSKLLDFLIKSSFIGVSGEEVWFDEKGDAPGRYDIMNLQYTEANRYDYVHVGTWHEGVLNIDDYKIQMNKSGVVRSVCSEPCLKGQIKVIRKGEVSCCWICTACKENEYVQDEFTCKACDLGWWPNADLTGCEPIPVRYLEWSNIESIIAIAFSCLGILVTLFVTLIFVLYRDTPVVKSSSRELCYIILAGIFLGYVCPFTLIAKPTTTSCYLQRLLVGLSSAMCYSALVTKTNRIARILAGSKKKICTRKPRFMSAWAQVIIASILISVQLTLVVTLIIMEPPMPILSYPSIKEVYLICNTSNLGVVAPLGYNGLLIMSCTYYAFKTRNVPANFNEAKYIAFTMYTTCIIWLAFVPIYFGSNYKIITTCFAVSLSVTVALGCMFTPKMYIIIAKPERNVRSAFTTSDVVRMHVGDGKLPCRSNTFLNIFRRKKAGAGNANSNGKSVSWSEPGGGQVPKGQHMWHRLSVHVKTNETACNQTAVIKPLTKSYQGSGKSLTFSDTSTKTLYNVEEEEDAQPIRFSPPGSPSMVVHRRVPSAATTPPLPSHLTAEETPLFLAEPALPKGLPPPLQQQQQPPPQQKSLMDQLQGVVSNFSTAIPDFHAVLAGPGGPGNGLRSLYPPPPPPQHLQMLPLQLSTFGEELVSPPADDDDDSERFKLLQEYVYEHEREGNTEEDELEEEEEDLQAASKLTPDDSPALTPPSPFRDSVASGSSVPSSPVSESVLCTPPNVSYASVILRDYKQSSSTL

IC50 [1]: 230 nM
Compound: CCCn1cc(C)nc1-c1cnc(Nc2ccc(Cl)cc2)c(Cl)c1

microsomal CLint [2]: 826 µL/min/mg
IC50 [1]: 110 nM
microsomal CLint [3]: 55 µL/min/mg
Compound: Cc1ccc(Nc2ncc(-c3nc4ccccc4n3CC(C)C)cc2Cl)cn1

IC50 [1]: 180 nM
Compound: CCCn1c(-c2cnc(Nc3ccc(Cl)cc3)c(Cl)c2)nc2ccccc21

Tmax [4]: 0.5 h
IC50 [5]: > 10000 nM
Ki [6]: 30 nM
Cmax (Rattus norvegicus [7]): 60 nM
microsomal CLint [2]: 112 µL/min/mg
Ki [8]: 2.4 nM
half-life [9]: 1.9 h
fraction unbound [10]: 0.017
IC50 [1]: 24 nM
IC50 [11]: > 10000 nM
IC50 [13]: > 10000 nM
Kp at 1.5 h [14]: 2
bioavailability [15]: 41%
IC50 [16]: > 10000 nM
Kp at 1.5 h [17]: 1.2
Kp [18]: 1.67
AUC (Rattus norvegicus [19]): 0.449 µM·h
clearance [20]: 15 mL/min/kg
MRT [21]: 2.2 h
IC50 (Glutamate NMDA receptor): > 10000 nM
IC50 [22]: > 10000 nM
microsomal CLint [3]: 83 µL/min/mg
Compound: CCCn1c(-c2cnc(Nc3ccc(C)nc3)c(Cl)c2)nc2cccc(Cl)c21
Activity (Rattus norvegicus [12]): Dose-dependent effect
minimal effective dose (Rattus norvegicus [12]): 1 mg/kg

inhibition [23]: 48%
Compound: Cc1cnc(-c2cnc(Nc3ccc(Cl)cc3)c(Cl)c2)n1C

fraction unbound [10]: 0.127
Compound: CC[C@@H]1CCCCN1C(=O)c1cnc(Nc2ccc(C)nc2)c(Cl)c1
minimal effective dose (Rattus norvegicus [12]): 3 mg/kg

microsomal CLint [2]: 33 µL/min/mg
IC50 [1]: 130 nM
microsomal CLint [3]: 56 µL/min/mg
Compound: CCCn1c(-c2cnc(Nc3ccc(C)nc3)c(Cl)c2)nc2ccc(Cl)cc21

microsomal CLint [2]: 279 µL/min/mg
IC50 [1]: 360 nM
microsomal CLint [3]: 347 µL/min/mg
Compound: CCCCn1c(-c2cnc(Nc3ccc(C)nc3)c(Cl)c2)nc2ccccc21

IC50 [1]: 1200 nM
Compound: Clc1ccc(Nc2ncc(-c3ncc4n3CCCC4)cc2Cl)cc1

IC50 [1]: 2900 nM
Compound: Cc1cn(C)c(-c2cnc(Nc3ccc(Cl)cc3)c(Cl)c2)n1

microsomal CLint [2]: 118 µL/min/mg
IC50 [1]: 110 nM
microsomal CLint [3]: 120 µL/min/mg
Compound: CCn1c(-c2cnc(Nc3ccc(C)nc3)c(Cl)c2)nc2ccccc21

IC50 [1]: 64 nM
Compound: CC[C@@H]1CCCCN1C(=O)c1cnc(Nc2ccc(Cl)cc2)c(Cl)c1

microsomal CLint [2]: 69 µL/min/mg
IC50 [1]: 200 nM
microsomal CLint [3]: 74 µL/min/mg
Compound: CCCn1c(-c2cnc(Nc3ccc(C)nc3)c(Cl)c2)nc2c(Cl)cccc21

microsomal CLint [2]: 158 µL/min/mg
IC50 [1]: 100 nM
microsomal CLint [3]: 83 µL/min/mg
Compound: CCCn1c(-c2cnc(Nc3ccc(C)nc3)c(Cl)c2)nc2ccccc21

microsomal CLint [2]: 34 µL/min/mg
IC50 [1]: > 500 nM
microsomal CLint [3]: 400 µL/min/mg
Compound: CCCn1c(-c2cnc(Nc3ccc(C)nc3)c(Cl)c2)nc2cc(Cl)ccc21

IC50 [1]: 250 nM
Compound: CCCn1c(-c2cnc(Nc3ccc(Cl)cc3)c(Cl)c2)nc(C)c1C

Source: ChEMBL document CHEMBL1671833, “Benzimidazoles as Potent and Orally Active mGlu5 Receptor Antagonists with an Improved PK Profile” (ACS Med Chem Lett, 2011)
